From paper PMC8633684 (Translational Oncology, 2021)
Values belong to the molecule of their own block, whether it stands above or below them.

How the values were obtained:
[1] = Pharmacokinetic analysis, plasma and tissue concentration; format: in vivo, CD1 mice; conditions: CD1, mouse, 1 mg/kg
KP-4 transplanted tumor = experiment: KP-4 xenograft, 6 days of treatment followed by 3 days off-drug; format: in vivo, BALB/c Nude mice; conditions: compared with vehicle group
TIP30/CC3 = experiment: Immunofluorescence of TIP30/CC3 in KP-4 tumor sections; format: in vivo, BALB/c Nude mice; conditions: BS-HH-002 at 3.0 mg/kg, p = 0.004, p = 0.461
MCL-1 = MCL-1 protein in KP-4 transplanted tumor homogenate; format: in vivo, BALB/c Nude mice; conditions: KP-4 xenograft, BS-HH-002 5.4 mg/kg, versus vehicle group
Outline: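 The model was KP-4 subcutaneous xenografts in BALB/c Nude mice. Tumors from at least five mice in each of the vehicle, gemcitabine and test compound (5.4 mg/kg) groups were analysed. MCL-1 and BCL-XL protein levels were measured by Western blot with β-actin or β-Tubulin as internal reference.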

concentration at 2 h ([1]; bone marrow, po): 669 ng/mL | concentration at 8 h ([1]; bone marrow, po): 48.6 ng/mL | concentration at 0.5 h ([1]; bone marrow, sc): 141 ng/mL | concentration at 2 h ([1]; bone marrow, sc): 412 ng/mL | concentration at 8 h ([1]; bone marrow, sc): 43.5 ng/mL | concentration at 0.5 h ([1]; brain, sc): 11 ng/mL | concentration at 2 h ([1]; brain, sc): 6.37 ng/mL | concentration at 8 h ([1]; brain, sc): 4.97 ng/mL | concentration at 0.5 h ([1]; esophagus, po): 607 ng/mL | concentration at 0.5 h ([1]; esophagus, sc): 138 ng/mL | concentration at 2 h ([1]; esophagus, sc): 185 ng/mL | concentration at 8 h ([1]; esophagus, sc): 52.6 ng/mL | concentration at 0.5 h ([1]; heart, po): 125 ng/mL | concentration at 2 h ([1]; heart, po): 321 ng/mL | concentration at 8 h ([1]; heart, po): 156 ng/mL | concentration at 0.5 h ([1]; heart, sc): 541 ng/mL | concentration at 2 h ([1]; heart, sc): 254 ng/mL | concentration at 8 h ([1]; heart, sc): 115 ng/mL | concentration at 0.5 h ([1]; kidney, po): 25.4 ng/mL | concentration at 2 h ([1]; kidney, po): 117 ng/mL | concentration at 8 h ([1]; kidney, po): 33.5 ng/mL | concentration at 0.5 h ([1]; kidney, sc): 2010 ng/mL | concentration at 2 h ([1]; kidney, sc): 796 ng/mL | concentration at 8 h ([1]; kidney, sc): 95.6 ng/mL | concentration at 24 h ([1]; kidney, sc): 5.04 ng/mL | concentration at 0.5 h ([1]; large intestine, po): 105 ng/mL | concentration at 2 h ([1]; large intestine, po): 528 ng/mL | concentration at 8 h ([1]; large intestine, po): 689 ng/mL | concentration at 0.5 h ([1]; large intestine, sc): 1030 ng/mL | concentration at 2 h ([1]; large intestine, sc): 807 ng/mL | concentration at 8 h ([1]; large intestine, sc): 502 ng/mL | concentration at 24 h ([1]; large intestine, sc): 35.4 ng/mL | concentration at 0.5 h ([1]; liver, po): 184 ng/mL | concentration at 2 h ([1]; liver, po): 296 ng/mL | concentration at 8 h ([1]; liver, po): 173 ng/mL | concentration at 0.5 h ([1]; liver, sc): 983 ng/mL | concentration at 2 h ([1]; liver, sc): 615 ng/mL | concentration at 8 h ([1]; liver, sc): 80.2 ng/mL | concentration at 24 h ([1]; liver, sc): 4.53 ng/mL | concentration at 0.5 h ([1]; lung, po): 135 ng/mL | concentration at 2 h ([1]; lung, po): 807 ng/mL | concentration at 8 h ([1]; lung, po): 73.6 ng/mL | concentration at 0.5 h ([1]; lung, sc): 693 ng/mL | concentration at 2 h ([1]; lung, sc): 287 ng/mL | concentration at 8 h ([1]; lung, sc): 62.5 ng/mL | concentration at 24 h ([1]; lung, sc): 5.8 ng/mL | concentration at 0.5 h ([1]; pancreas, po): 85.8 ng/mL | concentration at 2 h ([1]; pancreas, po): 228 ng/mL | concentration at 8 h ([1]; pancreas, po): 211 ng/mL | concentration at 24 h ([1]; pancreas, po): 4.86 ng/mL | concentration at 0.5 h ([1]; pancreas, sc): 753 ng/mL | concentration at 2 h ([1]; pancreas, sc): 512 ng/mL | concentration at 8 h ([1]; pancreas, sc): 215 ng/mL | concentration at 24 h ([1]; pancreas, sc): 5.62 ng/mL | concentration at 0.5 h ([1]; plasma, po): 14.8 ng/mL | concentration at 2 h ([1]; plasma, po): 47.7 ng/mL | concentration at 8 h ([1]; plasma, po): 13.7 ng/mL | concentration at 0.5 h ([1]; plasma, sc): 166 ng/mL | concentration at 2 h ([1]; plasma, sc): 48.9 ng/mL | concentration at 8 h ([1]; plasma, sc): 11.1 ng/mL | concentration at 24 h ([1]; plasma, sc): 0.929 ng/mL | concentration at 0.5 h ([1]; spleen, po): 184 ng/mL | concentration at 2 h ([1]; spleen, po): 742 ng/mL | concentration at 8 h ([1]; spleen, po): 225 ng/mL | concentration at 0.5 h ([1]; spleen, sc): 1990 ng/mL | concentration at 2 h ([1]; spleen, sc): 1290 ng/mL | concentration at 8 h ([1]; spleen, sc): 282 ng/mL | concentration at 24 h ([1]; spleen, sc): 16.5 ng/mL | concentration at 0.5 h ([1]; stomach, po): 1360 ng/mL | concentration at 2 h ([1]; stomach, po): 806 ng/mL | concentration at 8 h ([1]; stomach, po): 870 ng/mL | concentration at 0.5 h ([1]; stomach, sc): 999 ng/mL | concentration at 2 h ([1]; stomach, sc): 587 ng/mL | concentration at 8 h ([1]; stomach, sc): 128 ng/mL | concentration at 24 h ([1]; stomach, sc): 9.84 ng/mL
SMILES: COC(=O)C[C@](O)(CCCC(C)(C)O)C(=O)O[C@@H]1C(OC)=C[C@]23CCCN2CCc2cc4c(cc2[C@H]13)OCO4 [HHT, homoharringtonine]

SMILES: Nc1ccn([C@@H]2O[C@H](CO)[C@@H](O)C2(F)F)c(=O)n1 [gemcitabine, Gemcitabine]
tumor volume (KP-4 transplanted tumor): decreased significantly | CC3 protein expression (TIP30/CC3): significantly increased | MCL-1 protein level in tumor cells (MCL-1): no significant difference
